# From ChEMBL document CHEMBL1255187, “Structure-based design and synthesis of potent, ethylenediamine-based, mammalian farnesyltransferase inhibitors as anticancer agents” (J Med Chem, 2010)
# Tests used:
# [1] = target: Geranylgeranyl transferase type I (Homo sapiens, UniProt P49354+P53609); assay: Inhibition of human geranylgeranyltransferase-1 assessed as incorporation of [3H]GGPP into H-Ras-CVLL; format: protein-complex assay
# In short: (§1)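 In vitro radiometric assay measuring transfer of [3H]FPP (FTase) or [3H]GGPP (GGTase-I) onto recombinant H-Ras-CVLS or H-Ras-CVLL, respectively.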
# [2] = target: Protein farnesyltransferase (Homo sapiens, UniProt P49354+P49356); assay: Inhibition of human farnesyltransferase assessed as incorporation of [3H]FPP into H-Ras-CVLS; format: protein-complex assay; in short: as §1
# [3] = species: Homo sapiens; assay: Selectivity ratio of IC50 for human geranylgeranyltransferase-1 to IC50 for human farnesyltransferase
# [4] = target: Protein farnesyltransferase (Mus musculus, UniProt Q61239+Q8K2I1); assay: Inhibition of H-Ras farnesylation expressed in mouse NIH3T3 cells; format: functional, cell-based
# In short: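 Oncogenic H-Ras-transformed NIH3T3 cells were treated with a range of inhibitor concentrations. Detection used peroxidase-conjugated secondary antibodies and enhanced chemiluminescence. IC50 is the mean of three independent assays ± SD unless stated otherwise.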
# [5] = target: Geranylgeranyl transferase type 1 (Mus musculus, UniProt Q61239+Q8BUY9); assay: Inhibition of Rap1A geranylgeranylation expressed in mouse NIH3T3 cells; format: functional, cell-based
# In short: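 Oncogenic H-Ras-transformed NIH3T3 cells were treated with a range of inhibitor concentrations. […] Detection used peroxidase-conjugated secondary antibodies and enhanced chemiluminescence. IC50 is the mean of three independent assays ± SD unless stated otherwise.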
SMILES,IC50 [1] [nM],IC50 [2] [nM],Selectivity ratio [3],IC50 [4] [nM],IC50 [5] [nM]
Cn1cnc(S(=O)(=O)N(CCN(Cc2cncn2C)c2ccc(C#N)cc2)CC2CC2)c1,> 10000,590,> 17,> 10000,> 10000
Cn1cnc(S(=O)(=O)N(CCN(Cc2cncn2C)c2ccc(C#N)cc2)CC2CCN(c3ncccn3)CC2)c1,> 10000,510,> 20,> 10000,> 10000
C=C(Br)CN(CCN(Cc1cncn1C)c1ccc(C#N)cc1)S(=O)(=O)c1cn(C)cn1,5500,180,31,5700,> 10000
Cn1cncc1CN(CCN(Cc1ccccc1)S(=O)(=O)c1cccc2cccnc12)c1ccc(C#N)cc1,10000,30,333,600,> 10000
Cn1cnc(S(=O)(=O)N(CCN(Cc2cncn2C)c2ccc(C#N)cc2)Cc2ccc(-n3cccc3)cc2)c1,5800,390,15,4000,> 10000
Cc1nc(C)c(CN(CCN(Cc2cncn2C)c2ccc(C#N)cc2)S(=O)(=O)c2cn(C)cn2)s1,> 10000,6200,> 1.6,> 10000,> 10000
Cn1cnc(S(=O)(=O)N(CCN(Cc2cncn2C)c2ccc(C#N)cc2)CC(=O)NC(C)(C)C)c1,> 10000,1400,> 7.1,> 10000,> 10000
Cn1cnc(S(=O)(=O)N(CCN(Cc2cncn2C)c2ccc(C#N)cc2)Cc2ccco2)c1,13400,870,15,800,> 10000
Cn1cnc(S(=O)(=O)N(CCN(Cc2cncn2C)c2ccc(C#N)cc2)CC2CCCCC2)c1,530,60,8.8,100,> 10000
Cn1cnc(S(=O)(=O)N(CCN(Cc2cncn2C)c2ccc(C#N)cc2)Cc2ccc(C#N)cc2)c1,6500,370,18,> 10000,> 10000
Cn1cnc(S(=O)(=O)N(CCN(Cc2cncn2C)c2ccc(C#N)cc2)Cc2ccoc2)c1,6100,320,19,650,> 10000

# Second part, the molecule after the results:
IC50 [1] [nM],IC50 [2] [nM],Selectivity ratio [3],IC50 [4] [nM],IC50 [5] [nM],SMILES
600,114,5.3,> 10000,> 10000,C=C(C)CN(CCN(Cc1cncn1C)c1ccc(C#N)cc1)S(=O)(=O)c1cn(C)cn1
550,230,2.4,3000,> 10000,Cn1cnc(S(=O)(=O)N(CCN(Cc2cncn2C)c2ccc(C#N)cc2)Cc2cccc(-c3ccccc3)c2)c1
310,41,7.6,300,> 10000,Cn1cncc1CN(CCN(Cc1ccccc1)S(=O)(=O)c1ccccc1)c1ccc(C#N)cc1
1360,510,2.7,> 10000,> 10000,Cc1noc(C)c1CN(CCN(Cc1cncn1C)c1ccc(C#N)cc1)S(=O)(=O)c1cn(C)cn1
780,51,15,1000,> 10000,Cc1ccccc1CN(CCN(Cc1cncn1C)c1ccc(C#N)cc1)S(=O)(=O)c1cn(C)cn1
630,54,12,300,> 10000,Cc1cccc(CN(CCN(Cc2cncn2C)c2ccc(C#N)cc2)S(=O)(=O)c2cn(C)cn2)c1
690,350,2,288,19000,Cn1cncc1CN(CCN(CC1CCCCC1)S(=O)(=O)c1ccccn1)c1ccc(C#N)cn1
